# Source: ChEMBL document CHEMBL4513216, “Probing the Open Global Health Chemical Diversity Library for Multistage-Active Starting Points for Next-Generation Antimalarials” (ACS Infect Dis, 2020)
# Assay: Toxicity liver stage against HepG2, at 10uM
# Format: cell-based
# Set-up: test concentration 10 uM, cell line HepG2-A16-CD81EGFP
# Conditions: human, HepG2-A16-CD81EGFP cells; read-out: INHIBITION
# Outline: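 Uninfected HepG2-A16-CD81EGFP cells, 3 × 10^3 per well, 1536-well, plated on prespotted compound at 10 μM final, parasite-free screening media added to match infected plates; puromycin 10 μM positive, DMSO 0.5% negative; run in parallel with 48 h PbLuc assay at 37 °C, 5% CO2; viability by CellTiter-Glo luminescence, normalized to controls.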
row,SMILES,cytotoxicity at 10 µM
1,CCOC(=O)Cn1c(=O)c(OCC)nc2cnccc21,4.25%
2,CCc1c(C)nc2n(c1=O)CC(C(=O)Nc1ccccc1C)CS2 (stereo not given),-1.38%
3,COc1cc(N2C[C@H]3CN(CC(=O)N(C)C)C(=O)[C@H]3C2)ncn1,96.6%
4,CN(C)C[C@H]1C[C@@H]2CN(C(=O)c3ccco3)C[C@@H]2O1,-5.77%
5,COc1cc(N2CC3(CCN(S(=O)(=O)C4CC4)C3)C2)ncn1,7.34%
6,O=C(N1CCOCC1)N1C[C@@H]2OCCN(C(=O)c3ccco3)[C@@H]2C1,-135%
7,Cc1ccc(N2CCCc3sc(C(=O)NCc4ccncc4)nc32)nn1,14.6%
8,O=C(C[C@@H]1COC[C@H]2CN(C3CCOCC3)C[C@@H]12)Nc1cnccn1,12%
9,CCc1nc(NCc2ccccn2)c2c(n1)c(C)nn2C,8.92%
10,Cc1ccc(NC(=O)N2CCN(Cc3ccccn3)CC2)cc1Cl,-7.21%
11,Cc1nn(CCNc2ncnc3c2NC(=O)CN3)c(C)c1Cl,10.5%
12,Cc1nn(C)c(C)c1CN(C)C(=O)c1cc(C(F)(F)F)n(C)n1,-0.65%
13,COc1ccc([C@@H]2NC(=O)N[C@H]3OCCC[C@H]32)cc1,1.49%
14,CCn1nc(C)c2nnn(CC(=O)Nc3cccc(C)c3)c(=O)c21,10.1%
15,CCC(=O)N1CCC(c2nc(N3CCCCC3)ncc2S(C)(=O)=O)CC1,4.03%
16,Cc1cc(C)nc(N2CC[C@H](Oc3ccccc3F)[C@@H](O)CC2)n1,3.72%
17,Cc1nc[nH]c1CN(Cc1ccc(F)cc1)C1CC(C)(C)NC(C)(C)C1,0.92%
18,CC(=O)NCC(=O)NCC1(O)CCN(c2cnccn2)C1 (stereo not given),7.89%
19,CN(C)C(=O)CN1CCCC(Cc2ccc(N3CCCC3)nn2)C1 (stereo not given),3.77%
20,CN(C)Cc1ccnc(C2CN(CCCc3ccccc3)CCO2)n1 (stereo not given),-6.36%
21,NC(=O)C1CN(C(=O)Cc2cccnc2)CCN(C2CCOCC2)C1 (stereo not given),-9.58%
22,CNC(=O)C1CN(C(=O)COc2ccccc2)Cc2cn(C)nc21 (stereo not given),-10.4%

row,SMILES,cytotoxicity at 10 µM
1,Cc1cc2c(=O)n3c(nc2s1)CCN(C(=O)c1cnn(C)c1C)CC3,0.359%
2,Cc1nc(NC2CCCC2)cc(C2CCN2C(=O)c2cccnc2)n1 (stereo not given),0.848%
3,O=C(CN1CCOCC1)Nc1cc(C(F)(F)F)ccc1-n1cccc1,8.32%
4,CCC(=O)N1CCC(NCc2cc(C(F)(F)F)ccc2Cl)C1 (stereo not given),-4.04%
5,O=C1C(Sc2cnn[nH]2)CCCN1c1ccccc1F (stereo not given),24.9%
6,CCN(Cc1cc(Br)ccc1F)C(=O)C(C)NC(N)=O (stereo not given),11.6%
7,CC(=O)Nc1cccc(CN2CCN(C3=NCC(C)(C)S3)CC2)c1,0.955%
8,CC(CNC(=O)CCc1ccco1)N1CCc2sccc2C1 (stereo not given),4.35%
9,NS(=O)(=O)c1cnn(CC(=O)Nc2c(Cl)cccc2Cl)c1,-7.2%
10,CCn1ccnc1CN1CCN(c2nccc(OC)n2)CC1C (stereo not given),-17.9%
11,CC(C)NC(=O)NC(=O)C(C)N1CCN(C2CCN(C(C)C)CC2)CC1 (stereo not given),-15.5%
12,CCc1nnc(NC(=O)N(CCOC)Cc2ccc(C)o2)s1,-18.8%
13,COC(=O)C(NC(=O)c1ccc(C)cc1C)c1cccnc1 (stereo not given),-41.9%
14,CC1COC2(CCN(C(=O)c3ncoc3C(C)C)CC2)O1 (stereo not given),1.15%
15,CN(C(=O)C1CC(=O)N(CCc2ccccc2)C1)c1nccs1 (stereo not given),9.89%
16,COc1ccc2oc(C(C)NC(=O)NCC(C)(C)C(N)=O)c(C)c2c1 (stereo not given),-9.51%
17,CCS(=O)(=O)N1CCCC(c2nc3ccccc3n2C(C)C)C1 (stereo not given),-6.11%
18,CSc1ccc(S(=O)(=O)NC2CNC(=O)C2)cc1 (stereo not given),-2.46%
19,COc1cccc(CNc2cc(CO)ccc2Cl)c1,-13.3%
20,CSc1ccc(NCC(=O)Nc2c(C)nn(C)c2C)cc1F,10.7%
21,CCC(NCc1cc[nH]n1)c1nc(C(F)(F)F)cs1 (stereo not given),6.12%
22,Cc1noc(C2CCCN(CC(=O)N3CCc4ccccc4C3)C2)n1 (stereo not given),-19.3%

row,SMILES,cytotoxicity at 10 µM
1,O=C(Nc1cccc(OCC(F)F)n1)c1ccncc1F,-3.33%
2,Cc1cc(C)n(C2CN(CC(=O)NCc3ccccn3)C2)n1,-2.92%
3,CC(C)(C)c1ccc(S(=O)(=O)CCN2CCNC(=O)CC2)cc1,-5.41%
4,O=S(=O)(Cc1c(F)cccc1F)NCCOc1cccnc1,-39.7%
5,COc1ccc(C(C)N2CCC(OC)CC2)cc1Cl (stereo not given),-53.2%
6,CC1CCCN(c2ccccc2OCC(=O)NC2CC2)C1 (stereo not given),10.1%
7,CCN(Cc1noc(CC(C)C)n1)Cc1ccccc1C,-50.8%
8,Cc1nn(C)c(Cl)c1C1CCCN1c1ncnc2sccc12 (stereo not given),20.8%
9,Cc1nc(COC[C@@]23CCC[C@@H]2CN(Cc2cnn(C)c2)C3)cs1,-101%
10,CCC1=NC2(CCC(C(=O)Nc3ccc(F)cc3)CC2)C(=O)N1C (stereo not given),2.26%
11,Fc1ccccc1CN1C[C@@H]2OCCN(c3ncccn3)[C@@H]2C1,-74%
12,O=C(Cc1ccsc1)N1CCc2ncc(Cn3cccn3)n2CC1,-81.5%
13,COCCO[C@H]1CCN(C(=O)c2cnoc2C)[C@H]1Cc1cnn(C)c1,-69.6%
14,CNC(=O)[C@@]12CCO[C@@H]1CCN(S(=O)(=O)c1ccccc1)C2,-74.8%
15,CC(=O)N1C[C@H](NC(=O)c2cscn2)[C@@H]2OCCC[C@@H]21,2.88%
16,CN(C)c1nccc(-c2c[nH][nH]c2=O)n1,-1.25%
17,CNCC[C@H]1CC(C)(C)Oc2ccc(OC)cc21,0.942%
18,Cc1ncc(-c2ccnc(SCCN)n2)c(-c2ccco2)n1,-14.8%
19,Cc1cccc(C)c1OCC(C)Nc1nc(N)nc2c1CCNC2 (stereo not given),5.75%
20,CNC(=O)c1cc2c(s1)CCN(C(=O)CCC1CCCN(C)C1)C2 (stereo not given),-29.3%
21,CCOc1cccc(C2CC(=O)NCc3nc(N)sc32)c1 (stereo not given),-9.23%
22,Cc1ccc(CN(C)C(=O)c2cc(Cn3ccnc3C(C)C)[nH]n2)o1,0.073%

row,SMILES,cytotoxicity at 10 µM
1,Cc1csc(CN2C[C@H](NC(=O)C3CCOCC3)[C@@H](C(C)C)C2)n1,6.99%
2,CCOCCNC(=O)C1CCC(=O)N(CCc2ccc(Cl)cc2)C1 (stereo not given),8.61%
3,CN(Cc1nc2ccccc2c(=O)[nH]1)C[C@@H]1CCCN2CCCC[C@H]12,-6.01%
4,NC1(C(=O)NCC2CCCN(Cc3ccccc3F)C2)CCCC1 (stereo not given),-43.2%
5,CC(C)c1nc(CNC(=O)c2ccc(C(C)N3CCCCC3)o2)cs1 (stereo not given),-9.93%
6,CCCn1cnc(NC(=O)NCC2CCS(=O)(=O)C2)n1 (stereo not given),10.3%
7,COc1cccc2c1OCC(CNc1ccc(C)nn1)C2 (stereo not given),8.62%
8,CN(C)c1nc(NCCc2ccnn2C)ncc1F,-9.83%
9,Cc1cc(C)c2c(NCCC3(O)CCCC3)ncnc2n1,-4.44%
10,CC(C)c1cc(N[C@@H](CO)C(N)=O)n2nccc2n1,-1.28%
11,CCc1ccccc1OCCN(C)C(=O)CCN1CCCO1,-43%
12,Cc1cccc(C(C(=O)N(C)CCc2cn[nH]c2)N(C)C)c1 (stereo not given),-8.06%
13,O=C1NCC2(CCCN(C(=O)c3ccc4c(c3)OCCO4)CC2)O1 (stereo not given),-9.35%
14,CN(C)C(C(=O)N1CCN(C(=O)c2ccc[nH]2)CC1)c1ccc(F)cc1 (stereo not given),-5.19%
15,CCOC(=O)CC1CCCCN1C(=O)CCc1cc(Cl)no1 (stereo not given),6.95%
16,COc1ccccc1OC1(C(=O)O)CCN(c2cnccn2)CC1,-27.5%
17,CCn1nc(C)cc1C(=O)NCc1cccnc1N(C)C,-5.54%
18,Cc1cccnc1CC(C)NC1Cc2ccccc2C1 (stereo not given),4.69%
19,Cn1cc(N)c(-c2nnc3n2CCCC3)n1,-6.83%
20,CCC(=O)N1CCCC1c1nccnc1Nc1ncccn1 (stereo not given),3.58%
21,Cc1csc(N2CCN(CC(=O)Nc3c(C)n[nH]c3C)CC2C)n1 (stereo not given),-14.4%
22,NC(=O)c1cc(C2CCCN(CCCOc3ccccc3)C2)n[nH]1 (stereo not given),-12.1%

row,SMILES,cytotoxicity at 10 µM
1,O=C1C(NCc2nnc3n2CCCC3)CCN1CC(F)(F)F (stereo not given),-13.8%
2,COc1ccccc1CN(Cc1cccnc1)CC1CCCO1 (stereo not given),1.03%
3,Cc1c(Br)cccc1C(=O)NCC1CCCNC1 (stereo not given),19.8%
4,c1ccc(NCc2cn3c(n2)CNCC3)nc1,9.28%
5,Cn1cc(C2COC3(CCN(C(=O)c4ccccn4)CC3)C2)cn1 (stereo not given),-87.1%
6,O=C(CC1CC1)N1CCc2ncc(CN3CCOCC3)n2CC1,-80.6%
7,COCC1CC2(CCN(C(=O)c3cnc4ccccc4c3)CC2)CO1 (stereo not given),-142%
8,CCc1ccc(CN2C[C@H](OC)[C@H]3COC[C@H]32)o1,5.22%
9,O=C(c1cocn1)N1C[C@H]2CCC[C@@]2(COc2ccccn2)C1,-0.798%
10,CCN1CCCC12CCN(Cc1cccnc1OC)CC2,13.4%
11,Cc1nc(CN2C[C@@H]3CN(C(=O)C4CC4)C[C@@H]3C2=O)cs1,4.19%
12,COc1cccc(CNC(Cc2cccs2)c2nc(C)c(C)s2)c1OC (stereo not given),-12.9%
13,c1csc(CN2CCc3c(CNc4nncs4)cncc3C2)c1,-70.1%
14,CCCC(=O)N1CCN(CCN(C)C)c2nc(C)ccc2C1,-73.9%
15,Cc1nc(CN2CCO[C@@H]3CN(Cc4ccccn4)CC[C@@H]3C2)cs1,7.02%
16,O=C(NC1CC1)[C@H]1C[C@H]2OCC[C@H]2N(Cc2cccnc2)C1,0.698%
17,Cc1ccc2c(c1)C(NC1CC1)CC21CCNCC1 (stereo not given),-98%
18,O=C1COC2(CCN(c3cccc(F)c3)CC2)CN1Cc1ccccn1,-2.94%
19,Cn1cccc1C(=O)N1C[C@@H](OCc2ccncc2)[C@@H]2OCCC[C@@H]21,2.32%
20,COc1ccc(CN2CCCn3cnc(COCC4CC4)c3C2)cc1,11%
21,N#Cc1cccc(N2CCCC3(C2)CN(c2ncccn2)CCO3)n1 (stereo not given),17.8%
22,Cc1cccc(S(=O)(=O)N2C[C@@H]3C[C@H](C(=O)N(C)C)[C@H](C2)O3)c1,-5.18%
